These results are taken from ChEMBL document CHEMBL2029242 (J Med Chem, 2012).

pEC50, pIC50, pKd: −log10 of the molar value.

For data set [1], the system named is Mus musculus. Nature of the data set: Inhibition of BRAF V600E mutant-mediated MEK phosphorylation in human COLO205 cells xenografted in athymic nude mouse at 30 mg/kg, po after 6 hrs. In kind it is functional. The conditions noted are these: COLO 205, 6 h. The gist of the method: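 Mice bearing Colo-205 xenografts got one oral dose in 22% HPβCD; vehicle controls were run. Tumors were collected at time points over 24 h and lysed. pMEK and total MEK in the lysates were measured by immunoblotting and ELISA, and pMEK was normalized to total MEK.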
(In general: A xenograft is tissue or cells of one species grown in another, often human tumour cells in immunodeficient mice.)

A short description of data set [2]: Oral bioavailability in beagle dog at 10 mg/kg. It counts as ADME, organism-based, Canis lupus familiaris. The conditions noted are these: in vivo. A digest of the protocol: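 Male non-naive cynomolgus monkeys (2.6–3.4 kg) and beagle dogs (10.3–11.9 kg), n = 3 each, were dosed in a crossover design with a ≥7-day washout. Doses were 10 mg/kg by nasogastric gavage and 1 mg/kg as a saphenous iv bolus, both free base in 22% HPβCD. Animals were fasted overnight until about 4 h post dose. Femoral plasma was sampled from predose to 24 h and analyzed by LC-MS/MS. Parameters came from noncompartmental analysis; mean ± SD reported.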

For data set [3], the system named is Mus musculus. Nature of the data set: Toxicity in athymic nude mouse xenografted with human COLO205 cells at 10 mg/kg, po bid for 14 days. The settings on record: in vivo, 336 h. More on the design: dose 10 mg/kg, route oral. In kind it is organism-based, COLO 205. A digest of the protocol: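 Athymic nude mice (20–25 g) were inoculated subcutaneously in the flank with 1×10^6 Colo-205 cells. At 150–200 mm3 they were randomized (n = 10/group) to oral vehicle (22% HPβCD) or 10, 30 or 100 mg/kg BID for 14 days. Calipers were used three times weekly. Body weight and behavior were monitored, with 7–10 days of follow-up after dosing. Partial regression meant volume falling in ≥3 successive measurements, ending below baseline but still palpable.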

In data set [4] the target is Cytochrome P450 2C9 (Homo sapiens, UniProt P11712). Description: Inhibition of human CYP2C9. In kind it is ADME. The gist of the method: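 Pooled human liver microsomes (0.25 mg/mL) with NADPH (1 mM) and five pooled probe substrates (testosterone, diclofenac, dextromethorphan, mephenytoin, phenacetin). Test compound ran at eight concentrations, 0.31−40 μM, 20 min at 37 °C, with pooled control inhibitors in parallel. Isoform-specific metabolites were measured by LC-MS/MS.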

The nature of data set [5]: Cmax in Cynomolgus monkey at 10 mg/kg, po. On the set-up: dose 10 mg/kg, route oral. It counts as ADME, organism-based, Macaca fascicularis. The settings on record: in vivo. A digest of the protocol:
(§1)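 Single-dose PK. Rats: male Sprague−Dawley, jugular-catheterized, 1 mg/kg iv in 3:1 PEG400/water (n = 2) and 10 mg/kg po in Pharmatek #6 (n = 3). Female athymic nude mice: 100 mg/kg po in Pharmatek #6 (n = 3). Beagle dogs and male cynomolgus monkeys (n = 3): crossover, 1 mg/kg iv and 10 mg/kg po in 22% HPβCD, overnight fast. Plasma LC-MS/MS to 24 h; noncompartmental parameters, mean ± SD.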

A short description of data set [6]: Clearance in Sprague-Dawley rat at 1 mg/kg, iv and 10 mg/kg, po. In kind it is ADME, organism-based. The conditions noted are these: in vivo. The gist of the method:
as §1

A short description of data set [7]: Tmax in Sprague-Dawley rat at 10 mg/kg, po. It counts as ADME, organism-based. More on the design: dose 10 mg/kg, route oral. The settings on record: in vivo. The gist of the method: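 Male Sprague-Dawley rats (250–350 g, jugular-catheterized) received a single dose either iv at 1 mg/kg in 3:1 PEG400/water (n = 2) or po at 10 mg/kg in Pharmatek #6 (n = 3). Plasma was sampled at 5 min (iv only), 15 and 30 min, and 1, 2, 4, 6 and 24 h. Samples were analyzed by LC-MS/MS after acetonitrile precipitation. Parameters came from noncompartmental linear-trapezoidal analysis of individual animals.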

In data set [8] the target is Serine/threonine-protein kinase B-raf (Homo sapiens, UniProt P15056, V600E).
The subject of data set [9] is COLO-679. Description: Cytotoxicity against human COLO679 cells expressing BRAF V600E mutant after 72 hrs by cell titer blue assay. In kind it is functional, cell-based. The conditions noted are these: COLO-679, 72 h. The gist of the method:
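Cells were grown in ATCC-recommended media and kept overnight in 0.5% serum. They were then exposed to compound for 72 h, and Cell Titer Blue was added for 3 h. EC50 came from fluorometric concentration−response curves, run in duplicate and repeated at least once.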
For orientation: The colour change of resazurin is a common sign of viable cells or microbes.

Cytochrome P450 2C9, sequence (P11712 whole entry, canonical isoform): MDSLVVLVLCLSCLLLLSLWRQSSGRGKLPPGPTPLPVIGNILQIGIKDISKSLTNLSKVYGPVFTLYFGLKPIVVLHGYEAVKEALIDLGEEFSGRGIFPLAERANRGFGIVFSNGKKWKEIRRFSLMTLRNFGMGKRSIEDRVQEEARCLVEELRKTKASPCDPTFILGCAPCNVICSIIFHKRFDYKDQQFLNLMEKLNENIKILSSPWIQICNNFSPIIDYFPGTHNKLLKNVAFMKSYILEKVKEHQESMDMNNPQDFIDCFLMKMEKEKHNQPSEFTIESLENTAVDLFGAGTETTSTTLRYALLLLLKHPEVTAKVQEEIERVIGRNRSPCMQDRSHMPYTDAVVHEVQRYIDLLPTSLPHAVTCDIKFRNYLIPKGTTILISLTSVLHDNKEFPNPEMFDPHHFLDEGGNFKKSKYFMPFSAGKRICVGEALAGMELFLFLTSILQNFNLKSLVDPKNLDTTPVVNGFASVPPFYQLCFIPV
Serine/threonine-protein kinase B-raf, sequence (P15056 2-766 V600E limits assumed): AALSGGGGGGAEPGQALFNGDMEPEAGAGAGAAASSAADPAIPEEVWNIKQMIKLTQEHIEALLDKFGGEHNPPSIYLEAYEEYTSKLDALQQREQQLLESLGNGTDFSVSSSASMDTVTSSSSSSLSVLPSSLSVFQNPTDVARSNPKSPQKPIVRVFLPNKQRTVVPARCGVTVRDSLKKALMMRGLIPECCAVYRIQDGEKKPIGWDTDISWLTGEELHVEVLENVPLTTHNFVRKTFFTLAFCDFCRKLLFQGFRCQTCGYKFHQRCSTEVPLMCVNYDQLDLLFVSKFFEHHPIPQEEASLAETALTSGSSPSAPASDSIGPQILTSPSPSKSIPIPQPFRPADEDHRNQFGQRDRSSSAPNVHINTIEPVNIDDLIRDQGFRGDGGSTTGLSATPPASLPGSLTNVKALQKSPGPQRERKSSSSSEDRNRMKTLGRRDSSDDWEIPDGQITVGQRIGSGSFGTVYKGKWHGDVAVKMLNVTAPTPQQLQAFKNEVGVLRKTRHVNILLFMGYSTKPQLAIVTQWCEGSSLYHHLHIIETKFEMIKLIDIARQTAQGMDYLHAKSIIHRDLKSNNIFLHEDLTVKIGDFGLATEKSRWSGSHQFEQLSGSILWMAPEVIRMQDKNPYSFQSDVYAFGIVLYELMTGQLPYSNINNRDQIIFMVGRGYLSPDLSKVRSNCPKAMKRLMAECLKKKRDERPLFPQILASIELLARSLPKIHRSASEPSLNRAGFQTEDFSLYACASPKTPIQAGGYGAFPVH

On to `COc1cc2ncnc(Oc3cccc(NC(=O)Nc4cc(C(C)(C)C(F)(F)F)on4)c3)c2cc1OC` [CEP-32496], for which, in data set [1], the inhibition in vivo (commonly the relative decrease from the control value, in per cent) at 30 mg/kg turned out to be 75%. Moreover, the bioavailability (in general, dose-corrected exposure relative to a reference, in per cent) in [2] worked out at 100%. Further, the Activity result in [3] was “Non-toxic”. Besides, the pIC50 – broadly, the IC50 on a negative log10 scale, so that one unit is a factor of ten – in data set [4] was less than 5.00. The Cmax – broadly, the maximum level reached in the sampled fluid or tissue – in data set [5] amounted to 4.3 µM. In [6], this compound yielded a clearance of 3.4 mL/min/kg. The time of peak concentration (Tmax) (as a rule, the time at which the peak concentration occurs) in data set [7] came to 2 h. Besides, in data set [8], the pKd (as a rule, −log10 of the Kd, conventionally taken in molar units) was 7.85. Also, the negative logarithm of the EC50 (pEC50) (usually −log10 of the EC50, conventionally taken in molar units) in data set [9] is 6.68.
